The structures appear in SMILES notation. Values after ≈ are worked out from the molar mass of the structure shown.

For orientation: IC50 means the point on the concentration scale where inhibition reaches its midpoint. As a reminder, the MIC is the least concentration at which growth counts as inhibited. What is called LC50 is the concentration that kills 50% of the test population.

The test system of series [1] is Amaranthus hypochondriacus. Kind of series: Stimulation of Amaranthus hypochondriacus radicle growth at 1 ug/ml incubated in dark at 27 degC measured after 24 hrs relative to control. The class given is functional. The essentials: (§1)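 Petri-dish seed assay at 1 µg/ml, with sample in MeOH-H2O (1:1) air-dried before seeding. Held in the dark at 27° and scored at 24 h (Amaranthus) or 48 h (E. crus-galli). Radicle growth expressed relative to untreated controls.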

Series [2] has as its system Echinochloa crus-galli. Kind of series: Stimulation of Echinochloa crus-galli radicle growth at 1 ug/ml incubated in dark at 27 degC measured after 48 hrs relative to control. The class given is functional. The gist of the method: as §1
The test system of another series is Lu1. Kind of series: Cytotoxicity against human Lu1 cells. In kind it is functional. The note with it: read-out: ED50 (the source's name). The gist of the method:
(§2)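 Cell lines established from primary human tumors at a university surgical oncology division and tested in vitro following an earlier cytotoxicity protocol. The value is reported as ED50.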

For series [3], the system named is Amaranthus hypochondriacus. Kind of series: Phytogrowth-inhibitory activity against Amaranthus hypochondriacus assessed as inhibition of seed germination incubated in dark at 27 degC measured after 24 hrs. In kind it is functional, organism-based. The gist of the method:
(§3)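 Seeds in Petri dishes with test sample applied in MeOH-H2O (1:1), solvent air-dried before use. Kept in the dark at 27°: 24 h for Amaranthus, 48 h for E. crus-galli. Germination percentage and radicle length scored. Controls: 2,4-D positive, solvent-only negative. Germination IC50 from linear regression; radicle-growth IC50 from probit analysis.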

The test system of the next series is Col2. In words: Cytotoxicity against human Col2 cells. The note with it: read-out: ED50 (the source's name). In kind it is functional. The essentials: as §2
The test system of the next series is LNCaP. In words: Cytotoxicity against human LNCAP cells. In kind it is functional. The note with it: read-out: ED50 (the source's name). The essentials:
(§4)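 Cell lines obtained from ATCC and tested in vitro following an earlier cytotoxicity protocol. The value is reported as ED50.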

Another series deals with P388. Kind of series: Cytotoxicity against mouse P388 cells. The settings on record: read-out: ED50 (the source's name). The class given is functional. The essentials:
as §4

The test system of series [4] is Echinochloa crus-galli. In words: Phytogrowth-inhibitory activity against Echinochloa crus-galli assessed as inhibition of radicle growth at 100 ug/ml incubated in dark at 27 degC measured after 48 hrs. The note with it: read-out: GI. The class given is functional. The gist of the method:
(§5)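 Samples in MeOH-H2O (1:1) were added to Petri dishes and air-dried, giving a final 100 µg/ml. Solvent-only dishes served as negative controls and 2,4-D as positive control. Dishes were kept dark at 27°. Radicle length was read at 24 h for A. leucocarpus and 48 h for E. crus-galli. Results are % of untreated control, 4 replicates × 20 seedlings, with ANOVA/Duncan.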

The nature of series [5]: Cytotoxicity against drug-resistant human KBV1 cells. In kind it is functional. The note with it: KB-V1, read-out: ED50 (the source's name).
A further series relates to KB. Kind of series: Cytotoxicity against human KB cells. The class given is functional. The note with it: read-out: ED50 (the source's name). The essentials: as §4
Series [6] relates to Echinochloa crus-galli. Kind of series: Phytogrowth-inhibitory activity against Echinochloa crus-galli assessed as inhibition of radicle growth incubated in dark at 27 degC measured after 48 hrs. In kind it is functional, organism-based. The essentials: as §3
A short description of series [7]: Cytotoxicity against human BC1 cells. The class given is functional. The note with it: read-out: ED50 (the source's name). The gist of the method: as §2
The next series deals with HT-1080. Kind of series: Cytotoxicity against human HT1080 cells. In kind it is functional. The settings on record: read-out: ED50 (the source's name). The gist of the method: as §4
Another series deals with SK-MEL-2. In words: Cytotoxicity against human SK-MEL-2 cells. The class given is functional. The settings on record: read-out: ED50 (the source's name). The gist of the method:
as §2

The next series has as its system Staphylococcus aureus. In words: Antibacterial activity against Staphylococcus aureus ATCC 25923 by agar diffusion technique. In kind it is functional. Background: In agar diffusion tests the substance spreads into inoculated agar from a disc or well.
For series [8], the system named is Echinochloa crus-galli. Kind of series: Phytogrowth-inhibitory activity against Echinochloa crus-galli assessed as inhibition of seed germination incubated in dark at 27 degC measured after 48 hrs. The class given is functional, organism-based. The essentials: as §3
For series [9], the system named is Amaranthus hypochondriacus. In words: Phytogrowth-inhibitory activity against Amaranthus hypochondriacus assessed as inhibition of radicle growth at 100 ug/ml incubated in dark at 27 degC measured after 24 hrs. The class given is functional. The settings on record: read-out: GI. The essentials: as §5
In another series the test system is ZR-75-1. Kind of series: Cytotoxicity against human ZR-75-1 cells. The class given is functional. The note with it: read-out: ED50 (the source's name). The essentials: as §4
Series [10] can be described thus: (§6) Displacement of [3H]PDBu from protein kinase C in calf brain homogenate by scintillation counting. In kind it is tissue-based, Bos taurus. The essentials:
(§7)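 Incubation mix contained 50 mM Tris/HCl (pH 7.4), 1 mM CaCl2, 39.2 nM [3H]PDBu, 50 µg/ml calf brain homogenate as the protein kinase C source, and compound in DMSO. Tubes ran 1 h at ambient temperature, then were filtered onto glass fiber and counted. Nonspecific binding was taken as the part not displaced by 100-fold excess unlabelled PDBu. Curve used five-fold dilutions from 200 to 0.32 µg/ml, 4 replicates.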
For orientation: In a radioligand displacement assay an active substance lowers the binding of a labelled ligand.

The next series is filed under the species Bos taurus. Described as §6. The class given is tissue-based. The gist of the method:
as §7

Series [11] in a line: Toxicity in brine shrimp assessed as lethality. The settings on record: artemia, in vivo. The class given is organism-based.
A further series concerns A-431. In words: Cytotoxicity against human A431 cells. In kind it is functional. The note with it: read-out: ED50 (the source's name). The essentials: as §4
The subject of series [12] is Amaranthus hypochondriacus. Kind of series: Phytogrowth-inhibitory activity against Amaranthus hypochondriacus assessed as inhibition of radicle growth incubated in dark at 27 degC measured after 24 hrs. In kind it is functional, organism-based. The essentials: as §3

Consider `O=C(O)COc1ccc(Cl)cc1Cl` [2,4-DICHLOROPHENOXYACETIC ACID], for which the Activity (in series [1]; in the series with Echinochloa crus-galli [2]) was 4% each time.
In the case of `CCCCC[C@H]1CCCCCCCCCC(=O)O[C@H]2[C@H](O)[C@@H](CO)O[C@@H](O[C@H]3[C@H](O1)O[C@H](C)[C@H](O)[C@@H]3O)[C@@H]2O[C@@H]1O[C@@H](C)[C@H](OC(=O)[C@@H](C)CC)[C@@H](O[C@@H]2O[C@@H](C)[C@H](O)[C@@H](O)[C@H]2O)[C@H]1OC(=O)[C@@H](C)CC` [TRICOLORIN A], the EC50 is 5.5 µg/mL (≈ 5.38 µM) in the series with Lu1; 8.9 µg/mL (≈ 8.7 µM) in the series on Col2; 5.8 µg/mL (≈ 5.67 µM) in the series with LNCaP; 2.2 µg/mL (≈ 2.15 µM) with P388; > 20 µg/mL in series [5]; > 20 µg/mL in the series with KB. The EC50 in series [7] worked out at 2.2 µg/mL (≈ 2.15 µM); in the series with HT-1080 it was 6.3 µg/mL (≈ 6.16 µM); with SK-MEL-2 it was 7.6 µg/mL (≈ 7.43 µM); with ZR-75-1 it was 8.1 µg/mL (≈ 7.92 µM); in the series on A-431, 10.3 µg/mL (≈ 10.1 µM). Besides, the IC50 came to 152 µg/mL (≈ 149 µM) in [3]; 12.6 µg/mL (≈ 12.3 µM) in the series with Echinochloa crus-galli [6]; 36.9 µg/mL (≈ 36.1 µM) with Echinochloa crus-galli [8]; 44.1 µg/mL (≈ 43.1 µM) in series [10]; 37 µg/mL (≈ 36.2 µM) in [12]. For the same molecule, the inhibition of growth at 100 µg/mL with Echinochloa crus-galli [4] was 78.8%; in series [9], 68.3%. Moreover, the Activity in series [1] was 4%; in the series on Echinochloa crus-galli [6], “Dose-dependent effect”; in the series with Echinochloa crus-galli [2], 4%; in the series listed under Bos taurus, “Dose-dependent effect”; in [12], “Dose-dependent effect”. The same molecule showed an MIC in the series on Staphylococcus aureus of 1.8 µg/mL (≈ 1.76 µM). For the same molecule, the median lethal concentration (LC50) in [11] is 18.2 µg/mL (≈ 17.8 µM).

(Values after ChEMBL document CHEMBL1147355, “Tricolorin A, major phytogrowth inhibitor from Ipomoea tricolor” (J Nat Prod, 1993).)
